Biological target: Platelet-activating factor acetylhydrolase (Mus musculus) (UniProt Q60963)
Experiment: pPAFAH inhibition after oral dosing in mice, late-stage follow-up, in vivo study, gel-based competitive ABPP, fluorescence (AID 588789)
Conditions: brain membrane gel ABPP, HT-01, 50 mg/kg oral dose, 4 h, active compounds read high
In short: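 Assay system: mouse brain membrane proteome after oral dosing; buffer or medium: Dulbecco's PBS (DPBS); schedule: 4 h dosing-to-sacrifice, then 30 min probe labelling, 37 °C; technique: SDS-PAGE followed by in-gel fluorescence scan of pPAFAH band; evaluation: % inhibition from band density versus vehicle; benchmarks: vehicle mice high, gel background low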

Chain of Platelet-activating factor acetylhydrolase (Mus musculus) (Q60963 whole entry, looked up): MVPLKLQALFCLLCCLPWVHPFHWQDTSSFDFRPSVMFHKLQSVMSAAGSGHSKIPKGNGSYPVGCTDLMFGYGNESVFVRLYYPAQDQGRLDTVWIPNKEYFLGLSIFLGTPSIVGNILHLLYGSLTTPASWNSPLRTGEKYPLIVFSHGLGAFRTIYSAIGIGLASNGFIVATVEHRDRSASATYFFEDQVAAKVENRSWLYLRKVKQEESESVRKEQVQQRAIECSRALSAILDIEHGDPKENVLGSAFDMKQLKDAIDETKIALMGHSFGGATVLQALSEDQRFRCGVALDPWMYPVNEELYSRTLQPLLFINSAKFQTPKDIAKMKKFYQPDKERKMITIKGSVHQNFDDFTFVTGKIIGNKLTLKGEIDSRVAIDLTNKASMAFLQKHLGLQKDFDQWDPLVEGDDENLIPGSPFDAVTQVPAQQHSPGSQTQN

SMILES	inhibition
Cc1cc(N2CCN(C(=O)Oc3ccc(-c4ccccc4)cc3)CC2)c2ccccc2n1	63%
Cc1cc(N2CCN(C(=O)Oc3ccc(-c4ccccc4)cn3)CC2)c2ccccc2n1	86%

Source: PubChem BioAssay AID588789 (The Scripps Research Institute Molecular Screening Center, 2011)
